Results taken from ChEMBL document CHEMBL3217744, “Non-iminosugar glucocerebrosidase small molecule chaperones” (Medchemcomm, 2012).
Calls of active or inactive are those of the source. The calls are words filed in the database; no cut-off is given here.

Assays:
[1] = Plasma concentration in C57BL/6 mouse at 30 mg/kg, ip after 0.083 hrs; assay type: ADME, organism-based; parameters: dose 30 mg/kg, route intraperitoneal
Outline: (§1)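 Male C57BL/6 mice (20-21 g), single IP dose of 30 mg/kg at 3 mg/mL, 10 mL/kg, in 5% DMAC/5% Solutol HS 15/90% 10 mM pH 7.4 phosphate buffer; n=3 per time point. Retro-orbital blood into K2EDTA under isoflurane, pre-dose to 24 h. Plasma protein-precipitated with acetonitrile containing testosterone internal standard; LC-MS/MS positive ESI MRM; calibration 1.00-10000 ng/mL.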

[2] = Plasma concentration in C57BL/6 mouse at 30 mg/kg, ip after 12 hrs; assay type: ADME, organism-based; parameters: dose 30 mg/kg, route intraperitoneal; outline: as §1
[3] = tested on: Mus musculus; experiment: Tmax in C57BL/6 mouse at 30 mg/kg, ip after 24 hrs; assay type: ADME, organism-based; parameters: dose 30 mg/kg, route intraperitoneal; settings: in vivo; outline: as §1
[4] = Plasma concentration in C57BL/6 mouse at 30 mg/kg, ip after 8 hrs; assay type: ADME, organism-based; parameters: dose 30 mg/kg, route intraperitoneal; outline: as §1
[5] = tested on: Mus musculus; experiment: AUC (infinity) in C57BL/6 mouse at 30 mg/kg, ip after 24 hrs; assay type: ADME, organism-based, Plasma; parameters: time infinity, dose 30 mg/kg, route intraperitoneal; settings: in vivo; outline: as §1
[6] = target: T1, Lysosomal acid glucosylceramidase (Homo sapiens, UniProt P04062, N409S); experiment: (§2) Inhibition of glucocerebrosidase N370S mutant in spleen homogenates of patient with Gaucher disease using resorufin-beta-D-glucopyranoside as substrate after 20 mins fluorescence assay; assay type: tissue-based
[7] = tested on: Mus musculus; experiment: AUClast in C57BL/6 mouse at 30 mg/kg, ip after 24 hrs; assay type: ADME, organism-based, Plasma; parameters: time < 24 hr, dose 30 mg/kg, route intraperitoneal; settings: in vivo; outline: as §1
[8] = Plasma concentration in C57BL/6 mouse at 30 mg/kg, ip after 4 hrs; assay type: ADME, organism-based; parameters: dose 30 mg/kg, route intraperitoneal; outline: as §1
[9] = tested on: Mus musculus; experiment: Cmax in C57BL/6 mouse at 30 mg/kg, ip after 24 hrs; assay type: ADME, organism-based; parameters: dose 30 mg/kg, route intraperitoneal; settings: in vivo; outline: as §1
[10] = Plasma concentration in C57BL/6 mouse at 30 mg/kg, ip after 1 hr; assay type: ADME, organism-based; parameters: dose 30 mg/kg, route intraperitoneal; outline: as §1
[11] = Plasma concentration in C57BL/6 mouse at 30 mg/kg, ip after 24 hrs; assay type: ADME, organism-based; parameters: dose 30 mg/kg, route intraperitoneal; outline: as §1
[12] = Plasma concentration in C57BL/6 mouse at 30 mg/kg, ip after 0.5 hrs; assay type: ADME, organism-based; parameters: dose 30 mg/kg, route intraperitoneal; outline: as §1
[13] = tested on: T2, Lysosomal acid glucosylceramidase (Homo sapiens), P04062 [N409S]; experiment: Induction of glucocerebrosidase N370S mutant translocation in fibroblasts of patient with Gaucher disease assessed as co-localization of LAMP-1 in lysosomes at 1 uM after 5 days by laser scanning confocal microscopic analysis
T2 sequence (whole entry): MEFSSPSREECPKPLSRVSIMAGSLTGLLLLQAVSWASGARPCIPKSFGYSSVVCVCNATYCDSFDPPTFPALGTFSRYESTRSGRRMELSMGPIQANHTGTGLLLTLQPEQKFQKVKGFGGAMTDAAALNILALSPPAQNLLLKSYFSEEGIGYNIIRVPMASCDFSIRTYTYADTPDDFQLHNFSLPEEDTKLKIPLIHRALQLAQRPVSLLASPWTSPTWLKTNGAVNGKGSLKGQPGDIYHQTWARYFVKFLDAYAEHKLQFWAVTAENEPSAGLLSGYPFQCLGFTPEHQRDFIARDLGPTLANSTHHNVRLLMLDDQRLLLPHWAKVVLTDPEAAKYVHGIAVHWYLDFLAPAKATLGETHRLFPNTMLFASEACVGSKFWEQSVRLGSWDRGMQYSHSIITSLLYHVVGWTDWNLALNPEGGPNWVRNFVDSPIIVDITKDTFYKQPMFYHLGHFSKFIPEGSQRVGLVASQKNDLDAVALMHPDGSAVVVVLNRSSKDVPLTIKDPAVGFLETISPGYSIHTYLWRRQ
Outline: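 Gaucher patient fibroblasts on chamber slides, treated 5 days with compound. Cells fixed in 3% paraformaldehyde and permeabilized with 0.1% Triton-X. Stained with anti-LAMP-1 (1:100) and anti-GCase R386 (1:500), then Alexa-488/555 secondaries and DAPI. Imaged by confocal laser scanning at identical laser settings; collapsed z-stacks.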

[14] = target: T1, Lysosomal acid glucosylceramidase; experiment: Inhibition of glucocerebrosidase N370S mutant in spleen homogenates of patient with Gaucher disease using resorufin-beta-D-glucopyranoside as substrate after 60 mins fluorescence assay; assay type: tissue-based
[15] = Plasma concentration in C57BL/6 mouse at 30 mg/kg, ip after 2 hrs; assay type: ADME, organism-based; parameters: dose 30 mg/kg, route intraperitoneal; outline: as §1
[16] = Plasma concentration in C57BL/6 mouse at 30 mg/kg, ip after 0.25 hrs; assay type: ADME, organism-based; parameters: dose 30 mg/kg, route intraperitoneal; outline: as §1
[17] = tested on: Mus musculus; experiment: Half life in C57BL/6 mouse at 30 mg/kg, ip after 24 hrs; assay type: ADME, organism-based; parameters: dose 30 mg/kg, route intraperitoneal; settings: in vivo; outline: as §1
[18] = target: Somatostatin receptor type 4 (Homo sapiens, UniProt P31391); experiment: Binding affinity to human SST4 receptor
[19] = tested on: T2, Lysosomal acid glucosylceramidase (Homo sapiens), P04062 [N409S]; experiment: as §2; assay type: tissue-based

Somatostatin receptor type 4, sequence (P31391 whole entry): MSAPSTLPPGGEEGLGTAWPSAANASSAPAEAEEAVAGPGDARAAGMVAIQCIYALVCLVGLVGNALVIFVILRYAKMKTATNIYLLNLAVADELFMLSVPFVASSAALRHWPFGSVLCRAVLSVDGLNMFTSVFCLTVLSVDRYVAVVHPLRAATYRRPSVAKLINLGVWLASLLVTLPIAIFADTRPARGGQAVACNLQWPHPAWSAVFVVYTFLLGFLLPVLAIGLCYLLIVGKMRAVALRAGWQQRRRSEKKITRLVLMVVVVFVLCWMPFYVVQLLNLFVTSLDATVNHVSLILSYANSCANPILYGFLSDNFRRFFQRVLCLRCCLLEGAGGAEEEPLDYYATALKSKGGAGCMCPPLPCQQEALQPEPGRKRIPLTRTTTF

## S=C(NCCCc1c[nH]cn1)NCCCN(Cc1ccc(Cl)c(Cl)c1)c1ccc(Br)cn1
[1]
  concentration at 0.083 h: 3.03 µM
[2]
  concentration at 12 h: 0.2 µM
[3]
  Tmax: 1 h
[4]
  concentration at 8 h: 1.35 µM
[5]
  AUC: 20700 ng·h/mL
[6]
  IC50: 600 nM
[7]
  AUClast: 20600 ng·h/mL
[8]
  concentration at 4 h: 4.29 µM
[9]
  Cmax: 3553 ng/mL
[10]
  concentration at 1 h: 6.39 µM
[11]
  concentration at 24 h: 0.02 µM
[12]
  concentration at 0.5 h: 4.84 µM
[13]
  Activity: Active
[14]
  IC50: 580 nM
[15]
  concentration at 2 h: 6.17 µM
[16]
  concentration at 0.25 h: 4.24 µM
[17]
  t1/2: 2.57 h

## CN(CCCN(Cc1ccc(Cl)cc1)c1ccc(Br)cn1)C(=S)NCCCc1cnc[nH]1
[6]
  IC50: 2800 nM
[18]
  Ki: 19 nM

## CN(CCCc1cnc[nH]1)C(=S)NCCCN(Cc1ccc(Cl)cc1)c1ccc(Br)cn1
[6]
  IC50: 18000 nM
[18]
  Ki: 26 nM

## S=C(NCCCc1c[nH]cn1)NCCCN(Cc1ccc(Cl)cc1)c1ccc(Br)cn1
[6]
  IC50: 1200 nM

## O=C(NCCCc1c[nH]cn1)NCCCN(Cc1ccc(Cl)c(Cl)c1)c1ccc(Br)cn1
[6]
  IC50: 600 nM

## S=C(NCCCNc1ccc(Br)cn1)NCCCc1c[nH]cn1
[6]
  IC50: 46000 nM
[18]
  Ki: 690 nM

## S=C(NCCCCN(Cc1ccc(Cl)cc1)c1ccc(Br)cn1)NCCCc1cnc[nH]1
[6]
  IC50: 800 nM

## S=C(NCCCc1c[nH]cn1)NCCCN(Cc1ccccc1)c1ccc(Br)cn1
[6]
  IC50: 5800 nM

## S=C(NCCCc1cnc[nH]1)NCCCN(Cc1ccc(Cl)cc1)c1ccc(Br)cc1
[6]
  IC50: 1300 nM
[18]
  Ki: 160 nM
[13]
  Activity: Active

## S=C(NCCCc1cnc[nH]1)NCCCN(Cc1ccc(Cl)cc1)c1ccc(-c2ccccc2)cn1
[6]
  IC50: 1300 nM

## S=C(NCCCc1c[nH]cn1)NCCCN(Cc1ccc(Cl)c(Cl)c1)c1ccccn1
[6]
  IC50: 7300 nM

## OC[C@H]1CNC[C@@H](O)[C@@H]1O
[13]
  Activity: Active

## NCCCNC(=S)NCCCN(Cc1ccc(Cl)cc1)c1ccc(Br)cn1
[6]
  IC50: 45000 nM

## CC(=O)NCCCNC(=S)NCCCN(Cc1ccc(Cl)cc1)c1ccc(Br)cn1
[19]
  inhibition: inactive

## CCCCNC(=S)NCCCN(Cc1ccc(Cl)c(Cl)c1)c1ccc(Br)cn1
[19]
  inhibition: inactive

## O=C(NCCCc1cnc[nH]1)NCCCN(Cc1ccc(Cl)cc1)c1ccc(Br)cn1
[6]
  IC50: 1000 nM

## CCCCN(CCCNC(=S)NCCCc1c[nH]cn1)c1ccc(Br)cn1
[6]
  IC50: 8200 nM

## S=C(NCCCc1cnc[nH]1)NCCCN(Cc1ccc(Cl)cc1)c1cc(-c2ccccc2)ccn1
[6]
  IC50: 4000 nM

## S=C(NCCCc1cnc[nH]1)NCCCN(CCc1ccc(Cl)cc1)c1ccc(Br)cn1
[6]
  IC50: 2000 nM

## S=C(NCCCc1cnc[nH]1)NCCCN(CCc1ccccc1)c1ccc(Br)cn1
[6]
  IC50: 2800 nM

## S=C(NCCCc1c[nH]cn1)NCCN(Cc1ccc(Cl)c(Cl)c1)c1ccc(Br)cn1
[6]
  IC50: 2100 nM

## S=C(NCCCN(Cc1ccc(Cl)c(Cl)c1)c1ccc(Br)cn1)NCCc1c[nH]cn1
[6]
  IC50: 18300 nM
